Test results: PMC7449315 (Journal for Immunotherapy of Cancer, 2020)

Test: phase I trial: safety and tolerability
Format: in vivo, human
How it was run: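 Fifteen patients were dosed orally twice daily (three per cohort, 100–800 mg). AEs, DLTs, physical exams, vital signs, ECGs and laboratory chemistry, hematology and coagulation were recorded from first dose to end of treatment. AEs were graded by the investigator using NCI CTCAE v4.03. DLTs were assessed in cycle 1 (days 1–28): grade ≥3 or immune-related non-hematologic events, and grade ≥4 hematologic events.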

## NS(=O)(=O)[C@H]1CC[C@](F)(CC[C@H]2c3ccccc3-c3cncn32)CC1 [M4112]
100 mg two times per day (n=3)
  Abdominal distension: 0 (0.0) n (%)
  Abdominal pain: 0 (0.0) n (%)
  Alanine aminotransferase increased: 0 (0.0) n (%)
  Amylase increased: 0 (0.0) n (%)
  Anemia of malignant disease: 0 (0.0) n (%)
  Any AE: 3 (100) n (%)
  Any SAE: 0 n (%)
  Aspartate aminotransferase increased: 0 (0.0) n (%)
  Blood alkaline phosphatase increased: 0 (0.0) n (%)
  Blood creatine phosphokinase increased: 0 (0.0) n (%)
  Blood creatinine increased: 0 (0.0) n (%)
  Cough: 1 (33.3) n (%)
  Decreased appetite: 1 (33.3) n (%)
  Dehydration: 0 (0.0) n (%)
  Diarrhea: 0 (0.0) n (%)
  Dyspepsia: 2 (66.7) n (%)
  Dysphagia: 1 (33.3) n (%)
  Fatigue: 2 (66.7) n (%)
  Fever: 0 (0.0) n (%)
  Gamma-glutamyl transferase increased: 0 (0.0) n (%)
  Hypercalcemia: 0 (0.0) n (%)
  Lipase increased: 0 (0.0) n (%)
  Lymphocyte count decreased: 0 (0.0) n (%)
  Maculopapular rash: 1 (33.3) n (%)
  Nausea: 1 (33.3) n (%)
  Palmar-plantar erythrodysesthesia syndrome: 1 (33.3) n (%)
  Platelet count decreased: 0 (0.0) n (%)
  Tumor pain: 0 (0.0) n (%)
  Vomiting: 2 (66.7) n (%)
200 mg two times per day (n=3)
  Abdominal distension: 0 (0.0) n (%)
  Abdominal pain: 0 (0.0) n (%)
  Alanine aminotransferase increased: 0 (0.0) n (%)
  Amylase increased: 0 (0.0) n (%)
  Anemia of malignant disease: 0 (0.0) n (%)
  Any AE: 3 (100) n (%)
  Any SAE: 0 n (%)
  Aspartate aminotransferase increased: 0 (0.0) n (%)
  Blood alkaline phosphatase increased: 0 (0.0) n (%)
  Blood creatine phosphokinase increased: 1 (33.3) n (%)
  Blood creatinine increased: 0 (0.0) n (%)
  Cough: 1 (33.3) n (%)
  Decreased appetite: 0 (0.0) n (%)
  Dehydration: 1 (33.3) n (%)
  Diarrhea: 1 (33.3) n (%)
  Dyspepsia: 0 (0.0) n (%)
  Dysphagia: 0 (0.0) n (%)
  Fatigue: 0 (0.0) n (%)
  Fever: 1 (33.3) n (%)
  Gamma-glutamyl transferase increased: 0 (0.0) n (%)
  Hypercalcemia: 1 (33.3) n (%)
  Lipase increased: 1 (33.3) n (%)
  Lymphocyte count decreased: 1 (33.3) n (%)
  Maculopapular rash: 0 (0.0) n (%)
  Nausea: 1 (33.3) n (%)
  Palmar-plantar erythrodysesthesia syndrome: 0 (0.0) n (%)
  Platelet count decreased: 1 (33.3) n (%)
  Tumor pain: 0 (0.0) n (%)
  Vomiting: 1 (33.3) n (%)
400 mg two times per day (n=3)
  Abdominal distension: 1 (33.3) n (%)
  Abdominal pain: 1 (33.3) n (%)
  Alanine aminotransferase increased: 1 (33.3) n (%)
  Amylase increased: 1 (33.3) n (%)
  Anemia of malignant disease: 1 (33.3) n (%)
  Any AE: 3 (100) n (%)
  Any SAE: 1 (33.3) n (%)
  Aspartate aminotransferase increased: 0 (0.0) n (%)
  Blood alkaline phosphatase increased: 0 (0.0) n (%)
  Blood creatine phosphokinase increased: 1 (33.3) n (%)
  Blood creatinine increased: 1 (33.3) n (%)
  Cough: 1 (33.3) n (%)
  Decreased appetite: 1 (33.3) n (%)
  Dehydration: 0 (0.0) n (%)
  Diarrhea: 0 (0.0) n (%)
  Dyspepsia: 0 (0.0) n (%)
  Dysphagia: 1 (33.3) n (%)
  Fatigue: 1 (33.3) n (%)
  Fever: 0 (0.0) n (%)
  Gamma-glutamyl transferase increased: 0 (0.0) n (%)
  Hypercalcemia: 1 (33.3) n (%)
  Lipase increased: 0 (0.0) n (%)
  Lymphocyte count decreased: 0 (0.0) n (%)
  Maculopapular rash: 1 (33.3) n (%)
  Nausea: 0 (0.0) n (%)
  Palmar-plantar erythrodysesthesia syndrome: 1 (33.3) n (%)
  Platelet count decreased: 0 (0.0) n (%)
  Tumor pain: 1 (33.3) n (%)
  Vomiting: 0 (0.0) n (%)
600 mg two times per day
  dose reductions due to AEs (one grade 3 diarrhea and one grade 3 rash after the DLT period): Two patients
600 mg two times per day (n=3)
  Abdominal distension: 1 (33.3) n (%)
  Abdominal pain: 1 (33.3) n (%)
  Alanine aminotransferase increased: 0 (0.0) n (%)
  Amylase increased: 1 (33.3) n (%)
  Anemia of malignant disease: 1 (33.3) n (%)
  Any AE: 3 (100) n (%)
  Any SAE: 1 (33.3) n (%)
